Active and inactive are the calls of the source.
Legend:
Mus musculus [1] = organism: Mus musculus; test: Ethanol potentiation was measured against LORR; format: functional
Outline: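 Male CF-1 mice given 7.5 mL/kg 50% aqueous ethanol orally with test compound sc simultaneously (in 0.25% aqueous methyl cellulose). After 30 min, scored for loss of traction (hindlimb placement on wire within 10 s) and loss of righting reflex (no righting within 10 s). Six mice/dose; active compounds retested at several doses for ED50.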

[2] = target: T1, GABA A receptor alpha-6/beta-2/gamma-2 (Homo sapiens, UniProt P18507+P47870+Q16445); test: Displacement of [3H]-Ro-15-4513 from GABA-A receptor alpha-6-beta-2-gamma-2 subunits expressed in Sf9 cells
Outline: (§1)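 Membranes from Sf-9 cells infected (MOI 3) with baculoviruses for α1, α3 or α6 plus β2 and γ2 subunits, harvested 60 h postinfection. Binding in normal saline with 6 nM [3H]flunitrazepam (α1, α3) or [3H]Ro 15-4513 (α6), 50 µg membrane protein, varying test ligand. Incubated 60 min at 4 °C, filtered, scintillation counted.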

Mus musculus [3] = organism: Mus musculus; test: Acute electroshock physical dependence activity was evaluated; IA=Inactive; format: functional, organism-based
Outline: (§2)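 Male CF-1 mice, 10/group, dosed sc twice daily (0800, and 1600 at twice the 0800 dose) for 3 days. 24 h after last dose, iv flumazenil 2.5 mg/kg in 5% aqueous N,N-dimethylacetamide. Electroshock seizure threshold (MA50) measured 5 min later versus saline-treated, flumazenil-injected controls. Compound scored active if threshold lowered beyond control interval.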

Mus musculus [4] = test: In vivo antagonistic activity against benzodiazepine in mice; format: functional
Outline: (§3)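 Male CF-1 mice injected ip simultaneously with triazolam 1 mg/kg and test compound starting at […], in 0.25% aqueous methyl cellulose. Loss of traction scored 15 min later. Absence of triazolam effect indicated antagonism; lower doses at 0.5 log intervals then tested to establish ED50.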

[5] = target: GABA-A receptor; anion channel (Rattus norvegicus) (UniProt O09028+P15431+P18506+P18508+P19969+P20236+P23574+P23576+P28471+P28473+P30191+P62813+P63079+P63138+Q91ZM7+Q9ES14); details: Brain, Brain membranes
Mus musculus [6] = test: Ethanol potentiation activity was measured as loss of traction response in male CF-1 mice after oral administration; format: functional
[7] = target: T2, GABA A receptor alpha-3/beta-2/gamma-2 (Homo sapiens, UniProt P18507+P34903+P47870); test: (§4) Displacement of [3H]flunitrazepam from GABA-A receptor alpha-3-beta-2-gamma-2 subunits expressed in Sf9 cells; outline: as §1
T2 sequence (P47870 whole entry): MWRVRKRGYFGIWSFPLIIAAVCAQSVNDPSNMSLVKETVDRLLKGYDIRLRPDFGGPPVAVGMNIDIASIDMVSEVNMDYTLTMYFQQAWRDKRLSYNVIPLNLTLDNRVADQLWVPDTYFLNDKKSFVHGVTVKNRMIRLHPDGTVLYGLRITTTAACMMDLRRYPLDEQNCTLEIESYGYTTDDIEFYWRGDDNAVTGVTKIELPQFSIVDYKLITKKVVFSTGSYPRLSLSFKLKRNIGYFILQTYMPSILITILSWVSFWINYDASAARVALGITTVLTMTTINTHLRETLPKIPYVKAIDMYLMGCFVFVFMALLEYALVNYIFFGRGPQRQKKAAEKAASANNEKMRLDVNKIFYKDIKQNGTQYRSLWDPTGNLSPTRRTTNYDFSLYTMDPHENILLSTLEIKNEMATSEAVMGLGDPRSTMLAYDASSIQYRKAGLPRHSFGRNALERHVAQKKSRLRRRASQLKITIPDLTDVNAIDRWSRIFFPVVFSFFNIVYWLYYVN
T2 sequence (P18507 whole entry): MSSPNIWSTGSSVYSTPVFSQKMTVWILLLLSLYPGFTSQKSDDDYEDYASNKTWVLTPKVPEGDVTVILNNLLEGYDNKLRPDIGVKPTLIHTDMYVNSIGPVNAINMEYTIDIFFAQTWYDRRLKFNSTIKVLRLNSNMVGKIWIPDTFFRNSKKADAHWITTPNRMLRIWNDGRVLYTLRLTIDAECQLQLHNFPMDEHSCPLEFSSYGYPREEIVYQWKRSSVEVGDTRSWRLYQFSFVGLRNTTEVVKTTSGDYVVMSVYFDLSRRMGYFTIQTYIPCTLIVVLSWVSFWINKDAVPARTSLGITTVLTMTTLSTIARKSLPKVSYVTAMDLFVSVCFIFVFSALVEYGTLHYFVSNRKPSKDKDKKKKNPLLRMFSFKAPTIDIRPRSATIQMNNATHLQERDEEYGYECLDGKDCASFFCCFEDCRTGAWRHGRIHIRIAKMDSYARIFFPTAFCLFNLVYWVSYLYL
T2 sequence (P34903 whole entry): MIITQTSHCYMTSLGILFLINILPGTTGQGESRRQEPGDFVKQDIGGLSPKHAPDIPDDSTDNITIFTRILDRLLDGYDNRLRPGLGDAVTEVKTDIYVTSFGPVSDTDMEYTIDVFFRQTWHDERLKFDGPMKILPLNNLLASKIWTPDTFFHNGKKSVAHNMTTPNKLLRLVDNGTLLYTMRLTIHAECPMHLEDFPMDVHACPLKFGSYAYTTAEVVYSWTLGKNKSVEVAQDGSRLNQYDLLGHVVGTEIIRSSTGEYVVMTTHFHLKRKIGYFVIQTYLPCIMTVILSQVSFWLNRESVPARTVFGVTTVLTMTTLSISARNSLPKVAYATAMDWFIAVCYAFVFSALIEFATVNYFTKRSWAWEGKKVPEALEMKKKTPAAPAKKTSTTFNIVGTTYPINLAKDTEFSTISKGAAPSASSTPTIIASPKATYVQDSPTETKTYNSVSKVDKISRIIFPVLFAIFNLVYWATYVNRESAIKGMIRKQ

[8] = target: GABA-A receptor; anion channel; test: Inhibition of [3H]flunitrazepam binding to GABA-A receptor of rat cortical membranes; format: cell membranes, Membrane
[9] = target: T3, GABA-A receptor; alpha-1/beta-2/gamma-2 (Homo sapiens, UniProt P14867+P18507+P47870); test: (§5) Displacement of [3H]Flunitrazepam from GABA-A receptor alpha-1-beta-2-gamma-2 subunits expressed in Sf9 cells
T3 sequence (P14867 whole entry): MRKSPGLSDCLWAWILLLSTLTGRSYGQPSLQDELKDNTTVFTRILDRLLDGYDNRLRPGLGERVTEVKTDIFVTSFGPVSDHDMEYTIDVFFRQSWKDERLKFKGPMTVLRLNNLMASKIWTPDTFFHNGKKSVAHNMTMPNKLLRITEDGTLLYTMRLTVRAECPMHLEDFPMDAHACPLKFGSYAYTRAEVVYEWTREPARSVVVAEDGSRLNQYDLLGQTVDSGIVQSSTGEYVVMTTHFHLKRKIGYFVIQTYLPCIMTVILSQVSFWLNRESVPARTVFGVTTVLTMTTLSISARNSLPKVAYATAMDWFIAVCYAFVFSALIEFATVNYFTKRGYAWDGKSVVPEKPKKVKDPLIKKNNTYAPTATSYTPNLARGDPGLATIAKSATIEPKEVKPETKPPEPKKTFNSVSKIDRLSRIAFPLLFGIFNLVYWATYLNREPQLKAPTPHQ
T3 sequence (P47870 whole entry): T2 sequence (P47870 whole entry)
T3 sequence (P18507 whole entry): T2 sequence (P18507 whole entry)

Rattus norvegicus [10] = organism: Rattus norvegicus; test: In vitro [36Cl]-uptake in rat cerebrocortical synaptoneurosomes; format: functional; set-up: unit not given here
Outline: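 Rat cerebrocortical synaptoneurosomes (1 mg protein) preincubated 5 min at 30 °C, then mixed with medium containing 0.2 µCi Na36Cl/mL, 118 mM NaCl, 5 mM KCl, 1.8 mM MgSO4, 20 mM Hepes/Tris pH 7.0, ± drug (methanol ≤0.4%). Uptake stopped after 5 s with ice-cold buffer, rapid filtration, four washes, radioactivity counted.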

Rattus norvegicus [11] = test: Antagonistic activity against metrazole-induced clonic convulsions in rat after ip injection; format: functional
[12] = target: T3, GABA-A receptor; alpha-1/beta-2/gamma-2; test: Displacement of [3H]flunitrazepam from GABA-A receptor alpha-1-beta-2-gamma-2 subunits expressed in Sf9 cells; outline: as §1
[13] = target: GABA-A receptor alpha-1/beta-2/gamma-2 (Homo sapiens); test: Binding affinity towards [3H]Fnz in alpha-1-beta-2-gamma-2 subtype was measured
Mus musculus [14] = organism: Mus musculus; test: Acute electroshock physical dependence activity was evaluated; A=Active; format: functional, organism-based; outline: as §2
Mus musculus [15] = test: Acute electroshock physical dependence activity was evaluated; A=Active at 15 mg/Kg; format: functional, organism-based
Mus musculus [16] = test: Ethanol potentiation activity was measured as loss of righting reflex in male CF-1 mice after oral administration; format: functional
[17] = target: T2, GABA A receptor alpha-3/beta-2/gamma-2; test: as §4; remark: listed apart in the source
Outline: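 Sf-9 cells were co-infected with baculoviruses for α3, β2 and γ2 subunits at MOI 3 and harvested 60 h postinfection to prepare membranes. Binding used 6 nM [3H]flunitrazepam, 50 µg membrane protein and varying test ligand concentrations in normal saline (NaCl/KCl/MgCl2/CaCl2/Hepes, pH 7.2). Incubation ran 60 min at 4 °C, followed by glass-fibre filtration, four cold-saline washes and scintillation counting.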

Mus musculus [18] = test: In vivo antagonistic activity against benzodiazepine in mice after ip administration; format: functional; outline: as §3
[19] = target: T3, GABA-A receptor; alpha-1/beta-2/gamma-2; test: as §5; set-up: species or system insect
Outline: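 Equilibrium competition binding on membranes from Sf-9 cells co-infected (MOI 3) with baculoviruses for α1, β2 and γ2 subunits, harvested 60 h postinfection. Assay in normal saline with 6 nM [3H]flunitrazepam, 50 µg membrane protein and varying test ligand concentrations. Incubated 60 min at 4 °C, filtered over glass fiber, washed four times with cold saline, then scintillation counted.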

[20] = target: T1, GABA A receptor alpha-6/beta-2/gamma-2; test: Displacement of [3H]Ro-154513 from GABA-A receptor alpha-6-beta-2-gamma-2 subunits expressed in Sf9 cells; outline: as §1

T1 sequence (Q16445 whole entry, one chain of several): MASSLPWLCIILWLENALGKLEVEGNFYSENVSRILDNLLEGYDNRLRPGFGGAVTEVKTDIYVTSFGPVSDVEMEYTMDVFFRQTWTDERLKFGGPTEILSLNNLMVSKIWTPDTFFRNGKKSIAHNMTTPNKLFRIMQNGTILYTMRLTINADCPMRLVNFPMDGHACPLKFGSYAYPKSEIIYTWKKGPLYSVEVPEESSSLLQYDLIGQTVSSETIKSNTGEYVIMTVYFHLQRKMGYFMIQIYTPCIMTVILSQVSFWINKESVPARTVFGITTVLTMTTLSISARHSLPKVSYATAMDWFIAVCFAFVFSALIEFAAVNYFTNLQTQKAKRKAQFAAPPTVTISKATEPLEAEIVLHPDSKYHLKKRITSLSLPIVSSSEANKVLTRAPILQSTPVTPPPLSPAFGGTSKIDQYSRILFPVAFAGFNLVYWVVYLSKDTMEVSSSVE

SMILES	Ki [2]	[35S] TBPS shift [5]	ED50 (Mus musculus [6])	Ki [7]	Ki [8]	Ki [9]	36Cl- uptake (Rattus norvegicus [10])	ED50 (Rattus norvegicus [11])	Ki [12]	ED50 (Mus musculus [16])	also measured
CC(C)n1c(=O)c2c(-c3noc(C4CC4)n3)ncn2c2ccccc21 [PANADIPLON]	603 nM	0.06	6.6 mg/kg	5.7 nM	1.6 nM	3.5 nM	0.04	1.6 mg/kg			ED50 (Mus musculus [1]): > 30 mg/kg; Activity (Mus musculus [3]): inactive; ED50 (Mus musculus [4]): 1.7 mg/kg
O=C(N1CCOCC1)N1Cc2c(-c3noc(C4CC4)n3)ncn2-c2ccc(Cl)cc21		0.71			2.3 nM		1		0.22 nM		Ki [13]: 2 nM
O=C(N1CCOCC1)N1Cc2c(-c3noc(C4CC4)n3)ncn2-c2cccc(F)c21	13 nM	0.66		0.51 nM	0.48 nM	0.17 nM	0.42	6.2 mg/kg			Activity (Mus musculus [14]): Active
O=C(c1ccccc1)N1Cc2c(-c3noc(C4CC4)n3)ncn2-c2ccccc21	1140 nM	0.54				0.3 nM		42 mg/kg			
CN1C(=O)CN=C(c2ccccc2)c2cc(Cl)ccc21 [DIAZEPAM]	> 7000 nM		0.54 mg/kg				1	0.5 mg/kg		0.86 mg/kg	Activity (Mus musculus [15]): Active
CN(C)C(=O)N1Cc2c(-c3noc(C4CC4)n3)ncn2-c2ccccc21 [PNU-91571]		0.69	27 mg/kg		1 nM		0.68	21 mg/kg	1.7 nM	> 30 mg/kg	Ki [17]: 3.5 nM; Activity (Mus musculus [3]): inactive; ED50 (Mus musculus [18]): 1 mg/kg
O=C(N1CCOCC1)N1Cc2c(-c3noc(C4CC4)n3)ncn2-c2ccc(F)cc21		0.96	2 mg/kg	0.7 nM	0.68 nM	0.3 nM	1.1	6.2 mg/kg		> 30 mg/kg	A (Mus musculus [14]): Active; ED50 (Mus musculus [18]): 1 mg/kg
CCOC(=O)c1ncn2c1CN(C)C(=O)c1cc(N=[N+]=[N-])ccc1-2 [Ro-154513]											Ki [19]: 15 nM
Cc1cccc2c1N(C(=O)N1CCOCC1)Cc1c(-c3noc(C4CC4)n3)ncn1-2		0.51		30 nM	4.6 nM	4.7 nM	0.7	5.2 mg/kg			
CC(=O)N1Cc2c(-c3noc(C4CC4)n3)ncn2-c2ccccc21		0.94						35 mg/kg	2.7 nM		Ki [20]: 124 nM
CCNC(=O)N1Cc2c(-c3noc(C4CC4)n3)ncn2-c2ccccc21		0.72	> 30 mg/kg		3.5 nM		0.22	5.3 mg/kg	4.5 nM	> 30 mg/kg	Ki [17]: 15 nM; Activity (Mus musculus [3]): inactive; ED50 (Mus musculus [18]): > 30 mg/kg

From ChEMBL document CHEMBL1129282, “High-affinity partial agonist imidazo[1,5-a]quinoxaline amides, carbamates, and ureas at the gamma-aminobutyric acid A/benzodiazepine receptor complex” (J Med Chem, 1996)
